The values below come from ChEMBL document CHEMBL2429829, “Inhibitors of the aminoglycoside 6'-N-acetyltransferase type Ib [AAC(6')-Ib] identified by in silico molecular docking” (Bioorg Med Chem Lett, 2013).

What is called inhibition is how much of the control response was suppressed. Low readings indicate a weak effect, high ones a strong effect.

This assay is described as follows: Inhibition of aminoglycoside 6'-N-acetyltransferase Ib (unknown origin)-mediated acetylation expressed in Escherichia coli using kanamycin A and acetyl CoA as substrate at 100 uM preincubated for 10 mins followed by enzyme addition by spectrophotometric analysis relative to control. The essentials:
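Enzyme: thioredoxin-fused AAC(6′)-Ib, arabinose-induced in E. coli, partially purified by DEAE ion exchange. Reaction: 20 mM Tris pH 7.5, 0.2 mM DTNB, 50 μM acetyl CoA, 18 μM kanamycin A, compound at 100 μM in 10% DMSO. Mix held 10 min at room temperature before enzyme added. CoA–SH release read at 412 nm. Percent inhibition from initial velocities versus no-compound reactions; mean of three experiments.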

With `CCc1cc(Br)ccc1N1C(=O)[C@H]2C3c4ccccc4C(c4ccccc43)[C@@H]2C1=O`, the inhibition came to 0%. For `Cc1ccc(-c2csc(NC(=S)NC(=O)c3ccccc3Br)n2)cc1` the value was 0%; for `O=C1NC(=S)N(c2ccccc2)C(=O)/C1=C/c1ccc(OCc2ccccc2)cc1`, 0%.

`CC(C)(C)NC(=O)c1cccc(NC(=O)c2ccc3c(c2)C(=O)N(Cc2ccncc2)C3=O)c1`: the inhibition was 0%.

The compound `Cc1cccc(C)c1NC(=O)C(Cc1c[nH]c2ccccc12)NC(=O)Oc1ccccc1` (stereo not drawn) had an inhibition of 0%. The compound `O=C(CSc1nc2ccccc2c(=O)n1Cc1ccccc1)c1cc2ccccc2o1` registered an inhibition of 0%. For the compound `O=C(CSc1nnnn1-c1ccccc1)Nc1ccc(-c2ccc([N+](=O)[O-])cc2)cc1`, the inhibition worked out at 0%. `O=C1[C@@H]2[C@H](C(=O)N1/N=C/c1ccccc1OCc1ccc(Cl)cc1)[C@@H]1C=C[C@H]2C1`: the inhibition amounted to 12%. As for `c1ccc2oc(-c3nn4c(-c5ccncc5)nnc4s3)cc2c1`, the figure is 0%. The compound `COc1cc(/C=C2\C(=O)NC(=S)N(c3ccccc3)C2=O)ccc1OCc1ccc(C(=O)O)cc1` gave an inhibition of 0%. As for `O=C(Nc1ccccc1)c1ccccc1/N=C/c1ccc(/C=N/c2ccccc2C(=O)Nc2ccccc2)cc1`, the figure is 0%.

With `Cc1nc(N/N=C/c2ccc(OC(=O)c3cccnc3)cc2)c2c3c(sc2n1)CCCC3`, the inhibition is 0%. For `O=C(NC(=S)Nc1ccc2c3c(oc2c1)CCCC3)c1ccc2c(c1)OCO2` the value was 0%.

The compound `O=C1C(=Cc2ccco2)C(=O)N(c2ccccc2)C(=S)N1c1ccccc1` had an inhibition of 0%. For `Cc1ccc2nc(C)cc(C(=O)OCC(=O)c3ccc(-c4ccccc4)cc3)c2c1` the value was 0%; for `O=C(c1cccc([N+](=O)[O-])c1)c1ccc2c(c1)C(=O)N(c1cccc(-c3nc4ccccc4o3)c1)C2=O`, 0%; for `O=C(/C=C/c1cccc2ccccc12)N1CCN(CCN2C(=O)c3cccc4cccc(c34)C2=O)CC1`, 0%.

Turning to `Brc1ccc2nc(Nc3cccc4ccccc34)nc(-c3ccccc3)c2c1`, the inhibition came out at 0%.

`O=C1C(=Cc2ccco2)C(=O)N(c2ccccc2)C(=O)N1c1ccccc1` had an inhibition of 0%. As for `Cc1ccc(S(=O)(=O)Nc2cc3c(c4ccccc24)O[C@]2(C3)N(C)c3ccccc3C2(C)C)c(C)c1`, the figure is 0%; as for `Cc1nn(Cc2ccc(F)cc2)c(C)c1NC(=O)c1cc(-c2ccc(F)cc2)on1`, 0%. For `O=C1C(=Cc2ccc(-c3ccc(Cl)cc3[N+](=O)[O-])o2)C(=O)N(c2ccccc2)C(=S)N1c1ccccc1` the value was 0%. As for `Cc1ccnc(Nc2nc(-c3ccc4ccccc4c3)cs2)c1`, the figure is 0%; as for `Cc1ccc(NC(=O)COc2ccc3c4c(c(=O)oc3c2)CCCCC4)cc1`, 0%. For `CCc1ccc(-c2nc3ccccc3c(C(=O)Nc3ccc(C(=O)N4CCCC4)cc3)c2C)cc1`, the inhibition was 0%. For `S=C(N/N=C1/CCCc2c1[nH]c1ccc(C3CCCCC3)cc21)Nc1ccccc1` the value was 0%. For `CC[C@H](C1=NN2C(=N)/C(=C\c3ccc(-c4cccc(C(=O)O)c4)o3)C(=O)N=C2S1)c1ccccc1` the value was 0%. Take `O=C1NC(=O)N(c2ccccc2)C(=O)/C1=C/c1cc(Cl)ccc1OCc1ccc(C(=O)O)cc1`: the inhibition is 0%. For the compound `O=C(c1ccc(N2CCCCC2)cc1)N1CCC2c3ccccc3NC2[C@@H]1c1ccccn1` (stereo partly drawn), the inhibition amounted to 0%.

`O=C(NC(=S)Nc1nc(-c2cccc3ccccc23)cs1)c1ccc2c(c1)OCCO2` displayed an inhibition of 0%. The compound `Cc1ccc(-c2cc(C(=O)NCc3ccc(S(N)(=O)=O)cc3)c3ccccc3n2)cc1C` came in with an inhibition of 0%.

The compound `O=C(c1ccc2c3c(cccc13)CC2)[C@H]1CCCN(C(=O)c2cn3ccccc3n2)C1` showed an inhibition of 0%. For `Cc1ccc(NC(=O)c2ccccc2N2C(=O)[C@@H]3[C@@H]4C=C[C@@H]([C@H]5C[C@@H]45)[C@@H]3C2=O)cc1C` the value was 0%; for `Cc1ccc(S(=O)(=O)Nc2c3ccccc3c(O)c3c4c(oc23)CC(C)(C)CC4=O)cc1`, 0%.

Turning to `O=C(Nc1ccccc1N1CCCCC1)c1cccc(-c2cc3ccccc3oc2=O)c1`, the inhibition came out at 0%.

The compound `O=C(Nc1ccc2c(c1)C(=O)c1ccccc1C2=O)c1cccc([N+](=O)[O-])c1` gave an inhibition of 0%. For `O=C1C(=Cc2ccc(-c3ccccc3Cl)o2)C(=O)N(c2ccccc2)C(=S)N1c1ccccc1` the value was 0%; for `O=C1C[C@H](c2ccc3cccc(O)c3n2)c2ccc(N3CCOC3=O)cc2N1`, 0%. As for `CN1C(=O)c2ccc(NC(=O)[C@H]3CC(=O)N(c4ccccc4)C3)cc2C1=O`, the figure is 0%; as for `Cc1ccc2nc(N3C(=O)c4cccc5cccc(c45)C3=O)sc2c1`, 0%.

Regarding `O=c1[nH]c(-c2cccc(OCc3ccccc3)c2)nc2sc3c(c12)CCCC3`, the inhibition was 0%. For `Cn1c(SCC(=O)Nc2cccc3ccccc23)nnc1-c1ccc(F)cc1` the value was 0%; for `Cc1ccc(C(=O)O)cc1NC(=S)NC(=O)c1cccc2c(Br)cccc12`, 0%; for `O=c1oc2ccc(Br)cc2cc1C1=Nn2c(nc3ccccc3c2=O)SC1`, 0%. In the case of `Cc1ccc(-c2nnn(CC(=O)Nc3ccc4c(c3)OCCO4)n2)cc1`, the inhibition is 0%. For `Cc1ccc(N2C(=O)NC(=O)/C(=C\c3ccc(-c4ccccc4C(=O)O)o3)C2=O)cc1` the value was 0%; for `Cc1cccc(C)c1NC(=O)COc1ccc2c3c(c(=O)oc2c1)CCCCC3`, 0%. For `O=C(c1cc(-c2ccccc2Cl)nc2ccccc12)N1CCN(Cc2ccc3c(c2)OCO3)CC1` the value was 0%; for `Cc1ccc(C(=O)COc2cccc(N3C(=O)[C@@H]4[C@H]5CC[C@H](C5)[C@@H]4C3=O)c2)cc1C`, 0%.

As for `O=C(c1ccc2nc(C3CC3)oc2c1)N1CCC(CCc2ccccc2)CC1`, the inhibition was 0%. As for `O=C(c1cc(-c2ccc3c(c2)OCO3)nc2ccccc12)N1CCN(c2ccccc2F)CC1`, the figure is 0%. In the case of `COc1cccc(Nc2nc(C3(C)CC4(CC(C)OC4=O)C(=O)O3)cs2)c1` (stereo not drawn), the inhibition was 0%. As for `O=C1c2cccc3cccc(c23)C(=O)N1CCCc1nc2sc3c(c2c(=O)[nH]1)CCCC3`, the figure is 0%; as for `Cc1ccc2c(c1)CCCN2C(=O)c1cc(-c2ccc3c(c2)OCO3)nc2ccccc12`, 10%.

As to `Cc1ccccc1Nc1nnc(-c2ccc(C(=O)NCCO)cc2)c2ccccc12`, the inhibition was 0%. Consider `Cc1cc(C)c2nc(Nc3nc(C)cc(-c4ccccc4)n3)nc(C)c2c1`, for which the inhibition came to 0%. For `Cc1ccc2nc(-c3ccc(Cl)c(NC(=S)NC(=O)c4ccccc4C)c3)oc2c1` the value was 0%; for `NC(=O)c1c(NC(=O)c2cc(-c3ccc4c(c3)OCO4)nc3ccccc23)sc2c1CCCCCC2`, 0%. The compound `COc1ccc(F)cc1C(=O)C1CCCN(C(=O)c2ccc(Cn3cnnn3)cc2)C1` (stereo not drawn) registered an inhibition of 0%. For `O=C(Nc1ccc(Oc2cccnc2)cc1)[C@@H]1CCCCN1Cc1ccc2c(c1)CCO2` the value was 0%.

Turning to `Cc1ccc2nc(NC(=S)NC(=O)c3oc4ccccc4c3C)sc2c1`, the inhibition turned out to be 0%.

In turn, `CC(C)(NC(=O)CCn1ccc(=O)[nH]c1=O)c1cccc2ccccc12` had an inhibition of 0%. For the compound `Cc1ncc(CNC2CCCc3nc(-c4ccccc4)ncc32)n1C` (stereo not drawn), the inhibition was found to be 0%. With `Cn1c(COc2nnc(-c3ccccc3)c3ccccc23)nc2ccccc21`, the inhibition amounted to 0%. On to `O=C1C(=Cc2ccc(-c3ccccc3[N+](=O)[O-])o2)C(=O)N(c2ccccc2)C(=S)N1c1ccccc1`, for which the inhibition came to 0%. For `O=C(NCc1ccc(-c2nc3ccccc3o2)cc1)c1cccc(-c2cc3ccccc3oc2=O)c1` the value was 0%; for `O=C(Nc1nccs1)c1cccc(N2C(=O)c3cccc4c([N+](=O)[O-])ccc(c34)C2=O)c1`, 0%; for `O=C1NC(=O)N(c2ccc(F)cc2)C(=O)/C1=C/c1cc(Cl)ccc1OCc1ccc(C(=O)O)cc1`, 0%. For `O=C(NC1CCCc2c1cnn2-c1ccccc1F)c1ccc(-n2ccnc2)cc1` (stereo not drawn) the value was 15%.

As for `N#Cc1cccc(Oc2ccc(-c3nc4ccccc4nc3-c3ccccc3)cc2)c1C#N`, the inhibition was 0%.

For `O=C(O)c1ccc2c(c1Nc1cccc3c1C(=O)c1ccccc1C3=O)C(=O)c1ccccc1C2=O`, the inhibition turned out to be 0%. As for `COC(=O)c1ccc(N2C(=O)NC(=O)/C(=C\c3ccccc3OCc3ccc(C(=O)O)cc3)C2=O)cc1`, the figure is 0%; as for `O=C(OCc1ccc(S(=O)(=O)c2ccccc2)cc1)c1ccc2c(c1)-c1ccccc1C2=O`, 0%. In turn, `O=C1NCCN(Cc2cccc(F)c2F)[C@H]1CC(=O)N1CCc2c([nH]c3ccccc23)C1` gave an inhibition of 0%. Take `O=C1NC(=O)N(c2ccc3c(c2)OCO3)C(=O)/C1=C/c1ccc(-c2ccc(F)cc2)o1`: the inhibition is 0%. For `Cc1c(C(=O)Nc2ccc3c(c2)Cc2ccccc2-3)cccc1[N+](=O)[O-]` the value was 0%; for `Cc1ccc(N2C(=O)C[C@@H](N3CCN(c4nc5ccccc5s4)CC3)C2=O)c(C)c1`, 0%. For `Cc1c(O)cccc1C(=O)N1CCC[C@@H]1c1nc(-c2ccccc2)no1` the value was 0%.
